Test results: ChEMBL document CHEMBL4382192, “Discovery of a potent dual ALK and EGFR T790M inhibitor” (Eur J Med Chem, 2017)

How the values were obtained:
[1] = target: CYP2D6 (Homo sapiens, UniProt P10635); experiment: Residual activity of CYP2D6 in human liver microsomes at 10 uM using dextromethorphan O-demethylase as substrate preincubated for 5 mins followed by NADPH addition measured after 15 mins by LC/MS/MS analysis relative to control; conditions: probe dextromethorphan (O-demethylation)
[2] = Metabolic stability in rat liver microsomes assessed as parent compound remaining at 1 uM after 30 mins in presence of NADPH by LC/MS/MS analysis; type: ADME, Microsome; conditions: read-out: Stability
Method in brief: (§1)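 Compound at 1 μM final with 0.5 mg/mL microsomal protein in 100 mM phosphate buffer pH 7.4 at 37 °C, started by adding an NADPH-regenerating system. Reactions were quenched with cold acetonitrile at 0 and 30 min and spun down. Supernatant was analysed by LC-MS/MS. The 0-min sample, quenched before NADPH addition, was set as 100%, and percent parent remaining came from peak areas.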

[3] = target: CYP2C9 (Homo sapiens, UniProt P11712); experiment: Residual activity of CYP2C9 in human liver microsomes at 10 uM using tolbutamide 4-hydroxylase as substrate preincubated for 5 mins followed by NADPH addition measured after 15 mins by LC/MS/MS analysis relative to control; conditions: probe tolbutamide (4-hydroxylation)
[4] = target: T1, CYP1A2 (Homo sapiens, UniProt P05177); experiment: Residual activity of CYP1A2 in human liver microsomes at 10 uM using phenacetin O-deethylase as substrate preincubated for 5 mins followed by NADPH addition measured after 15 mins by LC/MS/MS analysis relative to control; conditions: probe phenacetin (O-deethylation)
T1 sequence (P05177 whole entry): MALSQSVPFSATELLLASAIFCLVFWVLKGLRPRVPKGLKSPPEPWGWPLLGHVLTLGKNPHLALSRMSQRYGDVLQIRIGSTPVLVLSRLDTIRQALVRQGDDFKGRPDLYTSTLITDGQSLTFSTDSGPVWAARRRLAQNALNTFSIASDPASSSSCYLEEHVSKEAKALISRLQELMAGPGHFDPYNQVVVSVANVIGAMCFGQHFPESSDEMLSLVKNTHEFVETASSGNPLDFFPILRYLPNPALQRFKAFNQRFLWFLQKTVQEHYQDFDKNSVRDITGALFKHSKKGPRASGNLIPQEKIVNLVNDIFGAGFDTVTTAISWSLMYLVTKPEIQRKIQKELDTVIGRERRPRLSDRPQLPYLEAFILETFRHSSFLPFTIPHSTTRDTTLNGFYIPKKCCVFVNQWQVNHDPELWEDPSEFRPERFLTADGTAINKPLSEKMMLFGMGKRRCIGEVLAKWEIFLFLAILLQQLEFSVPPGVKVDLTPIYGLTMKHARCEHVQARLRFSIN

[5] = Metabolic stability in human liver microsomes assessed as parent compound remaining at 1 uM after 30 mins in presence of NADPH by LC/MS/MS analysis; type: ADME, Microsome; conditions: read-out: Stability
Method in brief: as §1

[6] = test system: BaF3; experiment: Antiproliferative activity against mouse BAF3 cells assessed as reduction in cell viability after 72 hrs by MTS assay; type: cell-based; conditions: BaF3, 72 h
[7] = target: CYP2C19 (Homo sapiens, UniProt P33261); experiment: Residual activity of CYP2C19 in human liver microsomes at 10 uM using S-mephenytoin 4-hydroxylase as substrate preincubated for 5 mins followed by NADPH addition measured after 15 mins by LC/MS/MS analysis relative to control; conditions: probe S-mephenytoin (4-hydroxylation)
[8] = Metabolic stability in dog liver microsomes assessed as parent compound remaining at 1 uM after 30 mins in presence of NADPH by LC/MS/MS analysis; type: ADME, Canis lupus familiaris, Microsome; conditions: read-out: Stability
Method in brief: as §1

[9] = target: CYP3A4 (Homo sapiens, UniProt P08684); experiment: Residual activity of CYP3A4 in human liver microsomes at 10 uM using midazolam 1-hydroxylase as substrate preincubated for 5 mins followed by NADPH addition measured after 15 mins by LC/MS/MS analysis relative to control; conditions: probe midazolam (1-hydroxylation)
[10] = Metabolic stability in mouse liver microsomes assessed as parent compound remaining at 1 uM after 30 mins in presence of NADPH by LC/MS/MS analysis; type: ADME, Microsome; conditions: read-out: Stability
Method in brief: as §1

[11] = target: ALK tyrosine kinase receptor (Homo sapiens, UniProt Q9UM73); experiment: Inhibition of GST-tagged human ALK cytoplasmic domain (1058 to 1620 residues) expressed in baculovirus expression system using Poly G:T (4:1) as substrate after 30 mins by Z-LYTE assay
ALK tyrosine kinase receptor, sequence (Q9UM73 whole entry, the tested form may be a part): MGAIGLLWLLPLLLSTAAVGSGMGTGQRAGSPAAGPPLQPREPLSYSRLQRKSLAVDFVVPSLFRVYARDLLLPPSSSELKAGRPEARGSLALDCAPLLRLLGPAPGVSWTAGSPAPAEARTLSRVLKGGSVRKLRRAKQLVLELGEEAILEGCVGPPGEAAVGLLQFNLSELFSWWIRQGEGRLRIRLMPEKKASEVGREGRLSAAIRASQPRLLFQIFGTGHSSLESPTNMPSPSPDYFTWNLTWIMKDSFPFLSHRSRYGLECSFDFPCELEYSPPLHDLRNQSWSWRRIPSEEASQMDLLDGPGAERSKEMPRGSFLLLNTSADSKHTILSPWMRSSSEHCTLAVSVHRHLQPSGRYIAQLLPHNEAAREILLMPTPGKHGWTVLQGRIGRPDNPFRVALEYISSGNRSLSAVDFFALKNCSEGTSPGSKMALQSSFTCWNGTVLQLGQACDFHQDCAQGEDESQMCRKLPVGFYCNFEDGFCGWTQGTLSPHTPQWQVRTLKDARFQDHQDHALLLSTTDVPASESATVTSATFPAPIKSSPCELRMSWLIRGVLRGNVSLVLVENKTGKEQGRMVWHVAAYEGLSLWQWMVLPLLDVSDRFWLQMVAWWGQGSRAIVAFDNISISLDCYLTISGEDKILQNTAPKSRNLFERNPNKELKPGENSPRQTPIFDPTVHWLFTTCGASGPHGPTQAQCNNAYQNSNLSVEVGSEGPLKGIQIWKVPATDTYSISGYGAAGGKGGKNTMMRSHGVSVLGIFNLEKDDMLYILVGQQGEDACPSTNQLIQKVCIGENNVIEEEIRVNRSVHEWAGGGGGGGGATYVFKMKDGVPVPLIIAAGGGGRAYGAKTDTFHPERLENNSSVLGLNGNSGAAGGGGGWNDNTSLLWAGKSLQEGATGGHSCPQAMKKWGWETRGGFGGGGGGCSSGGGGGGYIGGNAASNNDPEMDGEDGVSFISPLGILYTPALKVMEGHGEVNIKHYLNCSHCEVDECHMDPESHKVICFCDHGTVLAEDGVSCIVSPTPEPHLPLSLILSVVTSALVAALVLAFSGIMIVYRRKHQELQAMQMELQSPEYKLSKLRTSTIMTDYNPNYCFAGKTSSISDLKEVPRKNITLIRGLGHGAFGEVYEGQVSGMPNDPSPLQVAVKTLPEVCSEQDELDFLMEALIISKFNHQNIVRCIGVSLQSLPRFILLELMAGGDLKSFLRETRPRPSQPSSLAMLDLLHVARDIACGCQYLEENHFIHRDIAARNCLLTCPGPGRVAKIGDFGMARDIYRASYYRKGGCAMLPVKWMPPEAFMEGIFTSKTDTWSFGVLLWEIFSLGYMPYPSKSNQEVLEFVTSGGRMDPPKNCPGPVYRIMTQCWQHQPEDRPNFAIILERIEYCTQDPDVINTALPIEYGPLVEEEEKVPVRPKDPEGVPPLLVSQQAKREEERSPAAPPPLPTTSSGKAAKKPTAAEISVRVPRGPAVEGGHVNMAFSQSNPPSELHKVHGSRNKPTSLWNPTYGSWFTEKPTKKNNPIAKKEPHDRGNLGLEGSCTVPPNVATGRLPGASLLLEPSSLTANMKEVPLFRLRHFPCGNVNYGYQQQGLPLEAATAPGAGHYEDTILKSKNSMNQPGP

CYP2D6, sequence (P10635 whole entry): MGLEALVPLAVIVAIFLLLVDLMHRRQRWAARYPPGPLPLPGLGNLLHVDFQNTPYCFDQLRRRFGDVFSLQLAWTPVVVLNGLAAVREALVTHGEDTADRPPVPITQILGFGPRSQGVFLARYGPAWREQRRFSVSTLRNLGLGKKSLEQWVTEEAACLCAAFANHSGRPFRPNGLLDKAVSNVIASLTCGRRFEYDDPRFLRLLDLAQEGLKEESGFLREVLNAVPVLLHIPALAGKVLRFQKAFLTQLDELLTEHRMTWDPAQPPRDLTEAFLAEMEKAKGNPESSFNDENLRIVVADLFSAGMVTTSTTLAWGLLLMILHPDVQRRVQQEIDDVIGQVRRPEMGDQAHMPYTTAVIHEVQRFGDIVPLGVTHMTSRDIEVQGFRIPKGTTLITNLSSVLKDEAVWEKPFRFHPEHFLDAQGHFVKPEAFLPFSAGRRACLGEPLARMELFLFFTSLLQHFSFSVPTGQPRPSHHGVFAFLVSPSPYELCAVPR
CYP3A4, sequence (P08684 whole entry): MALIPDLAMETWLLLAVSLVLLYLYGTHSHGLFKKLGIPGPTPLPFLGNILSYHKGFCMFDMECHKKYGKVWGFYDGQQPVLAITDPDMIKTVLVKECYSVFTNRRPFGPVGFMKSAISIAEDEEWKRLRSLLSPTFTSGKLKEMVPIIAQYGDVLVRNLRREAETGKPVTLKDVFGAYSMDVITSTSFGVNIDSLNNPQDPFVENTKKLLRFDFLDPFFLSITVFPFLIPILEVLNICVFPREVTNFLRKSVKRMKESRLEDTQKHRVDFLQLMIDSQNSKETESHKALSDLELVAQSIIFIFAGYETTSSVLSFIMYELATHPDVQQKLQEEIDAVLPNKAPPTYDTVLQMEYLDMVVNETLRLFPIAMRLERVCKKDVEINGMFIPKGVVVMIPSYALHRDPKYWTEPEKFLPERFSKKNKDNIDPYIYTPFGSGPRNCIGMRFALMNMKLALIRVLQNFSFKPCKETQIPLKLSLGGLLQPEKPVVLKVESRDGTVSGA
CYP2C9, sequence (P11712 whole entry): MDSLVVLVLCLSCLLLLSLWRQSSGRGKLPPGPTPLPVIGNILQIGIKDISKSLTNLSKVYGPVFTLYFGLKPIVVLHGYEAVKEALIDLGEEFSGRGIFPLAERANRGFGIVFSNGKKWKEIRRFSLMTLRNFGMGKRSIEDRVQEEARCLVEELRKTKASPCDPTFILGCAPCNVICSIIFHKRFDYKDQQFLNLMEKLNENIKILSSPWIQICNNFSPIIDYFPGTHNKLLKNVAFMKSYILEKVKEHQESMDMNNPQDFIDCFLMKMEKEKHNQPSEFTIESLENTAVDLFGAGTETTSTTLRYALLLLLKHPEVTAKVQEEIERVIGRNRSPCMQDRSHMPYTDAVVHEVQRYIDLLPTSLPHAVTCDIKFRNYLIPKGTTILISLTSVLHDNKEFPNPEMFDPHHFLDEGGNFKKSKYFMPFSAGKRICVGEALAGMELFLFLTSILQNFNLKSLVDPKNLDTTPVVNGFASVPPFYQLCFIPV
CYP2C19, sequence (P33261 whole entry): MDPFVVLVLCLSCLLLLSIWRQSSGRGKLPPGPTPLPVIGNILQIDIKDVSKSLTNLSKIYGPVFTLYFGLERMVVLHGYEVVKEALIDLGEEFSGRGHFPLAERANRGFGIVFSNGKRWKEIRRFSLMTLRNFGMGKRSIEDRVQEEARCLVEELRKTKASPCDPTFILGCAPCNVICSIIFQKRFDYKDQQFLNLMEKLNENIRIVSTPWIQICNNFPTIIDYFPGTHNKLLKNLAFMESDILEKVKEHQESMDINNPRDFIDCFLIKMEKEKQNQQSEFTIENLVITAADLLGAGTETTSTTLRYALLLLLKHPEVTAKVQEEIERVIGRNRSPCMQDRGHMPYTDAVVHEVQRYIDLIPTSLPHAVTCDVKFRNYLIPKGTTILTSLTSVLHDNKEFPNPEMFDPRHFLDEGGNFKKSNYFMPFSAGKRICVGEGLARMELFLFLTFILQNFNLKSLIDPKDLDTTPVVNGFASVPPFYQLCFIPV

Compound	Activity at […], 10 µM [1]	remaining at 0.5 h, 1 µM [2]	Activity at […], 10 µM [3]	Activity at […], 10 µM [4]	remaining at 0.5 h, 1 µM [5]	EC50 [6]	Activity at […], 10 µM [7]	remaining at 0.5 h, 1 µM [8]	Activity at […], 10 µM [9]	remaining at 0.5 h, 1 µM [10]	IC50 [11]
C=CC(=O)Nc1cc(Nc2ncc(I)c(Nc3ccccc3P(C)(C)=O)n2)c(OC)cc1N(C)CCN(C)C	80%	81%	> 100%	91%	65%	> 5 µM	99%	93%	88%	57%	–
C=CC(=O)Nc1cc(Nc2nccc(-c3cn(C)c4ccccc34)n2)c(OC)cc1N(C)CCN(C)C [OSIMERTINIB]	–	–	–	–	–	> 5 µM	–	–	–	–	0.177 µM
C=CC(=O)Nc1cc(Nc2nccc(Nc3ccccc3P(C)(C)=O)n2)c(OC)cc1N(C)CCN(C)C	87%	78%	90%	84%	70%	> 5 µM	> 100%	73%	89%	76%	0.695 µM
C=CC(=O)Nc1cc(Nc2nccc(Nc3ccccc3S(=O)(=O)C(C)C)n2)c(OC)cc1N(C)CCN(C)C	67%	22%	90%	80%	5%	> 5 µM	87%	48%	40%	8%	–
C=CC(=O)Nc1cc(Nc2ncc(I)c(Nc3ccccc3S(=O)(=O)C(C)C)n2)c(OC)cc1N(C)CCN(C)C	82%	14%	88%	81%	14%	> 5 µM	86%	19%	47%	10%	–
C=CC(=O)Nc1cc(Nc2ncc(F)c(Nc3ccccc3S(=O)(=O)N(C)C)n2)c(OC)cc1N(C)CCN(C)C	> 100%	7%	88%	> 100%	9%	–	91%	33%	71%	10%	–
C=CC(=O)Nc1cccc(Oc2nc(Nc3ccc(N4CCN(C)CC4)cc3OC)ncc2Cl)c1	–	–	–	–	–	> 5 µM	–	–	–	–	0.99 µM
C=CC(=O)Nc1cc(Nc2ncc(F)c(Nc3ccccc3P(C)(C)=O)n2)c(OC)cc1N(C)CCN(C)C	> 100%	87%	> 100%	> 100%	84%	> 5 µM	> 100%	87%	> 100%	80%	–
C=CC(=O)Nc1cc(Nc2ncc(Cl)c(Nc3ccccc3S(=O)(=O)N(C)C)n2)c(OC)cc1N(C)CCN(C)C	88%	13%	59%	87%	11%	–	75%	31%	39%	23%	–
C=CC(=O)Nc1cc(Nc2ncc(F)c(Nc3ccccc3S(=O)(=O)C(C)C)n2)c(OC)cc1N(C)CCN(C)C	95%	11%	94%	91%	26%	> 5 µM	93%	27%	51%	15%	–
C=CC(=O)Nc1cc(Nc2ncc(I)c(Nc3ccccc3S(=O)(=O)N(C)C)n2)c(OC)cc1N(C)CCN(C)C	93%	12%	85%	79%	13%	–	67%	35%	54%	12%	–
C=CC(=O)Nc1cc(Nc2ncc(Cl)c(Nc3ccccc3P(C)(C)=O)n2)c(OC)cc1N(C)CCN(C)C	85%	76%	> 100%	93%	61%	> 5 µM	98%	77%	91%	66%	–
Cc1cc(Nc2ncc(Cl)c(Nc3ccccc3S(=O)(=O)C(C)C)n2)c(OC(C)C)cc1C1CCNCC1 [CERITINIB]	–	–	–	–	–	> 5 µM	–	–	–	–	–
C=CC(=O)Nc1cc(Nc2nccc(Nc3ccccc3S(=O)(=O)N(C)C)n2)c(OC)cc1N(C)CCN(C)C	79%	6%	88%	82%	10%	> 5 µM	85%	50%	56%	5%	–
